Test results reported in ChEMBL document CHEMBL4613245, “Arenicolins: C-Glycosylated Depsides from Penicillium arenicola” (J Nat Prod, 2020).
pIC50: −log10 of the molar value. Calls of active or inactive are those of the source. The rule behind the calls is not given here.

Key:
HCT-116 [1] = test: Cytotoxicity against human HCT116 cells after 48 hrs by CellTiter-Glo assay; format: functional, cell-based; conditions: for pIC50: HCT-116, 48 h
Procedure, shortened: (§1)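 Cells plated at 2000/well and preincubated 2 h, then exposed for 48 h to serial dilutions from 0.3 to 30.0 μM. Controls were 5-FU (positive) and fresh medium (negative). Each concentration ran in triplicate, and viability was read by CellTiter-Glo luminescence per the kit protocol.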

IMR-32 [2] = test: Cytotoxicity against human IMR32 cells after 48 hrs by CellTiter-Glo assay; format: functional, cell-based; conditions: for pIC50: IMR-32, 48 h; procedure, shortened: as §1
Staphylococcus aureus = test: Antibacterial activity against Staphylococcus aureus ATCC 43300 at 100 ug/ml incubated for 24 to 48 hrs; format: functional, organism-based
Procedure, shortened: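 Agar well diffusion: sample dissolved in DMSO at 0.1 mg/mL, 10 μL applied to a 4 mm well cut in YM agar seeded with an overnight S. aureus ATCC 43300 culture; plates held at 37 °C and read for inhibition zones after 24–48 h.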

BT-474 [3] = test: Cytotoxicity against human BT474 cells after 48 hrs by CellTiter-Glo assay; format: functional, cell-based; procedure, shortened: as §1
Candida albicans = test: Antifungal activity against Candida albicans ATCC 10231 at 100 ug/ml measured at 24 hrs by agar well diffusion method
Cryptococcus neoformans = test: Antifungal activity against Cryptococcus neoformans H99 at 100 ug/ml measured at 48 hrs by agar well diffusion method; conditions: var grubii H99
HCT-116 [4] = test: Cytotoxicity against human HCT116 cells up to 30 uM after 48 hrs by CellTiter-Glo assay; format: functional, cell-based; procedure, shortened: as §1
IMR-32 [5] = test: Cytotoxicity against human IMR32 cells up to 30 uM after 48 hrs by CellTiter-Glo assay; format: functional, cell-based; procedure, shortened: as §1
BT-474 [6] = test: Cytotoxicity against human BT474 cells up to 30 uM after 48 hrs by CellTiter-Glo assay; format: functional, cell-based; procedure, shortened: as §1

| Structure (SMILES) | pIC50 (HCT-116 [1]) | pIC50 (IMR-32 [2]) | Activity (Staphylococcus aureus) | Activity (HCT-116 [1]) | Activity (IMR-32 [2]) | Activity (BT-474 [3]) | pIC50 (BT-474 [3]; BT-474, 48 h) | Activity (Candida albicans) | Activity (Cryptococcus neoformans) | Activity (HCT-116 [4]) | Activity (IMR-32 [5]) | Activity (BT-474 [6]) |
| --- | --- | --- | --- | --- | --- | --- | --- | --- | --- | --- | --- | --- |
| O=c1[nH]cc(F)c(=O)[nH]1 [FLUOROURACIL] | 5.19 | 5.24 | – | – | – | – | – | – | – | – | – | – |
| CCCCCCCc1cc(OC(=O)c2c(CCCCCCC)cc(O)c([C@@H]3O[C@H](CO)[C@@H](O)[C@H](O)[C@H]3O)c2O)cc(O)c1C(=O)O[C@@H]1C(=O)C(CO)=C[C@@H](O)[C@H]1O | 5.14 | 5.22 | inactive | Dose-dependent effect | Dose-dependent effect | Dose-dependent effect | 5.01 | inactive | inactive | – | – | – |
| CCCCCCCc1cc(OC(=O)c2c(CCCCCCC)cc(O)c([C@@H]3O[C@H](CO)[C@@H](O)[C@H](O)[C@H]3O)c2O)cc(O)c1C(=O)O | – | – | inactive | – | – | – | – | inactive | inactive | inactive | inactive | inactive |
